Read-outs that look alike come from different tables or passages of the source.
What was measured:
Format in all cases: cell-based
[1] = tested on: Fem-X cells; assay: Antiproliferative activity, Kenacid Blue R dye binding cell survival, Fem-X; conditions: Homo sapiens, 72 h, read-out: IC50 (μM) Fem-X
In short: (§1)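 Adherent cells seeded at 2,000/well (HeLa, Fem-X) or 6,000/well (LS174); compounds added 20 h later at five double-diluted concentrations (20 mM DMSO stocks, final 0–300 μM). Continuous 72 h exposure, 37 °C, 5% CO2. PBS wash, methanol/acetic acid (3:1) fixation, 0.04% Coomassie R-250 staining, A570. Survival % vs medium-only control after cell-free blank subtraction; IC50 read from survival–concentration plot.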

[2] = tested on: K562 cells; assay: Antiproliferative activity, Kenacid Blue R dye binding cell survival, K562; conditions: Homo sapiens, K562, 72 h, read-out: IC50 (μM) K562
In short: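 K562 suspension culture in RPMI 1640 with 10% heat-inactivated FBS, 3 mM glutamine, 25 mM Hepes, pH 7.2. Seeded 3,000 cells/well and dosed 2 h later at five double-diluted concentrations (final 0–300 μM, from DMSO stocks). Exposure was 72 h at 37 °C, 5% CO2. Total protein by Kenacid Blue R (Coomassie R-250) staining, A570, blank-corrected. IC50 taken from survival % vs concentration.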

[3] = tested on: PBMC; assay: Cytotoxicity toward healthy peripheral blood mononuclear cells; conditions: Homo sapiens, 72 h, read-out: IC50 PBMC
In short: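 Unstimulated PBMC (no mitogen) were isolated from heparinized blood of two healthy donors by Lymphoprep gradient and washed three times in Haemaccel. Seeded at 150,000/well, then dosed 2 h later in triplicate at five final concentrations. After 72 h, cells were centrifuged (10 min, 2,000 rpm), fixed in methanol/acetic acid and stained with Kenacid Blue R, and A570 was read. Survival % vs medium control, cell-free blank subtracted.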

[4] = tested on: LS174 cells; assay: Antiproliferative activity, Kenacid Blue R dye binding cell survival, LS174; conditions: Homo sapiens, LS174, 72 h, read-out: IC50 (μM) LS174
In short: as §1

[5] = tested on: HeLa cells; assay: Antiproliferative activity, Kenacid Blue R dye binding cell survival, HeLa; conditions: Homo sapiens
In short: as §1

[6] = read-out: Obtained log(1/(IC50)) (converted)

Row | SMILES | IC50 [1] | IC50 [2] | IC50 [3] | IC50 [4] | IC50 ([5]; 72 h, read-out: IC50 (μM) HeLa) | IC50 [5, 6]
1 | CC(O)(CC(=O)O)c1ccc(-c2ccccc2)cc1 (stereo not shown) [Compound 4, 3-Hydroxy-3-(4-biphenylyl)butanoic acid] | > 200 µM | > 200 µM | > 300 µM | > 200 µM | 98.7 µM | 98.6 µM
2 | CC(C)Cc1ccc(C(C)(O)CC(=O)O)cc1 (stereo not shown) [Compound 12, 3-Hydroxy-3(4-isobutylphenyl)butanoic acid] | > 200 µM | > 200 µM | > 300 µM | > 200 µM | 151 µM | 151 µM
3 | CC(C)(C(=O)O)C(C)(O)c1ccc(-c2ccccc2)cc1 (stereo not shown) [Compound 1, 3-Hydroxy-2,2-dimethyl-3-(4-biphenylyl)butanoic acid] | 205 µM | 141 µM | > 300 µM | 154 µM | 62.2 µM | 62.2 µM
4 | CC(C)(C(=O)O)C(C)(O)c1ccccc1 (stereo not shown) [Compound 11, 3-Hydroxy-2,2-dimethyl-3-phenylbutanoic acid] | – | – | > 300 µM | – | 133 µM | 133 µM
5 | O=C(O)CC(O)(c1ccccc1)c1ccccc1 [Compound 14, 3-Hydroxy-3,3-diphenylpropanoic acid] | – | – | – | – | 183 µM | 182 µM
6 | O=C(O)CC(O)c1ccccc1Cl (stereo not shown) [Compound 8, 3-Hydroxy-3-(2-chlorophenyl)propanoic acid] | > 200 µM | > 200 µM | – | > 200 µM | 118 µM | 118 µM
7 | CC(C(=O)O)C(O)c1ccccc1Cl (stereo not shown) [Compound 3, 3-Hydroxy-2-methyl-3-(2-chlorophenyl)propanoic acid] | 89 µM | 92 µM | > 300 µM | 93 µM | 97.2 µM | 97.3 µM
8 | CC(C)(C(=O)O)C(O)c1ccc(Cl)cc1 (stereo not shown) [Compound 7, 3-Hydroxy-2,2-dimethyl-3-(4-chlorophenyl)propanoic acid] | > 200 µM | > 200 µM | > 300 µM | > 200 µM | 106 µM | 106 µM
9 | CC(C(=O)O)C(O)(c1ccccc1)c1ccccc1 (stereo not shown) [Compound 6, 3-Hydroxy-2-methyl-3,3-diphenylpropanoic acid] | – | – | – | – | 99.4 µM | 99.3 µM
10 | CC(C)(C(=O)O)C(O)(c1ccccc1)c1ccccc1 [Compound 2, 3-Hydroxy-2,2-dimethyl-3,3-diphenylpropanoic acid] | – | – | – | – | 80.6 µM | 80.5 µM
11 | CC(C)(C(=O)O)C(O)c1ccccc1 (stereo not shown) [Compound 13, 3-Hydroxy-2,2-dimethyl-3-phenylpropanoic acid] | – | – | – | – | 165 µM | 165 µM

From article PMC3685236 (International Journal of Molecular Sciences, 2007)
